# ChEMBL document CHEMBL2417442, “Modulation of αvβ₃- and α₅β₁-integrin-mediated adhesion by dehydro-β-amino acids containing peptidomimetics” (Eur J Med Chem, 2013)
# Active and inactive are the calls of the source. The rule behind the calls is not given here.
# What was measured:
# Integrin alpha-V/beta-3 [1] = target: T1, Integrin alpha-V/beta-3 (Homo sapiens, UniProt P05106+P06756); experiment: Inhibition of alphaVbeta3 integrin-mediated human SK-MEL-24 cell adhesion to fibronectin incubated for 30 mins before plating measured after 1 hr; assay type: protein-complex assay
# Summary of the method: (§1)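 Cells pre-incubated with a range of compound concentrations for 30 min at room temperature. Then 50000 cells/well plated on fibronectin (10 µg/mL) coated overnight at 4°C and left 1 h at room temperature. After PBS washes, adherent cells were quantified by hexosaminidase activity: 4-nitrophenyl-N-acetyl-β-D-glucosaminide in citrate buffer pH 5 with Triton X-100, stopped with glycine/EDTA pH 10.4, read at 405 nm. Quadruplicates, at least three repeats; IC50 fitted.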
# Target sequence in this assay (P05106 27-788 limits assumed): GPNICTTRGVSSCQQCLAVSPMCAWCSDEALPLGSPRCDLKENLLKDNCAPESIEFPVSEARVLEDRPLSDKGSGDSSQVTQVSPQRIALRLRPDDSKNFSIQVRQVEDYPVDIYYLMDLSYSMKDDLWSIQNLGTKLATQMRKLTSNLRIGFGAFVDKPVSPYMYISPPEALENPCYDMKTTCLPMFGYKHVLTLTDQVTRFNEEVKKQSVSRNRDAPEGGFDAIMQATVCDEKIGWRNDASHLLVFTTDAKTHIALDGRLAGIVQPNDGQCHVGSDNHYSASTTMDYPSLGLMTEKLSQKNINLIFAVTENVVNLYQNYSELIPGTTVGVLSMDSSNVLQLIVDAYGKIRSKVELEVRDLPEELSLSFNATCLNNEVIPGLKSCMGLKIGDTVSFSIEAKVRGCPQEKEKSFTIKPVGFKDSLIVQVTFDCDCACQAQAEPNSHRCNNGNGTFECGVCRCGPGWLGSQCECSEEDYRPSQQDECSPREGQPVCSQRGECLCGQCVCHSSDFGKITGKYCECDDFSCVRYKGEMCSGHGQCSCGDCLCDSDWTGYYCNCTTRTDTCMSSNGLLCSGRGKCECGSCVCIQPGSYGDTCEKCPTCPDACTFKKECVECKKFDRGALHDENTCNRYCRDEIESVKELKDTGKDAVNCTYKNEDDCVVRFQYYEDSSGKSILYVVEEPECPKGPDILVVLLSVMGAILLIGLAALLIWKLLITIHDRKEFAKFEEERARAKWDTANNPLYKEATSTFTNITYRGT
# Target sequence in this assay (P06756 31-889 limits assumed): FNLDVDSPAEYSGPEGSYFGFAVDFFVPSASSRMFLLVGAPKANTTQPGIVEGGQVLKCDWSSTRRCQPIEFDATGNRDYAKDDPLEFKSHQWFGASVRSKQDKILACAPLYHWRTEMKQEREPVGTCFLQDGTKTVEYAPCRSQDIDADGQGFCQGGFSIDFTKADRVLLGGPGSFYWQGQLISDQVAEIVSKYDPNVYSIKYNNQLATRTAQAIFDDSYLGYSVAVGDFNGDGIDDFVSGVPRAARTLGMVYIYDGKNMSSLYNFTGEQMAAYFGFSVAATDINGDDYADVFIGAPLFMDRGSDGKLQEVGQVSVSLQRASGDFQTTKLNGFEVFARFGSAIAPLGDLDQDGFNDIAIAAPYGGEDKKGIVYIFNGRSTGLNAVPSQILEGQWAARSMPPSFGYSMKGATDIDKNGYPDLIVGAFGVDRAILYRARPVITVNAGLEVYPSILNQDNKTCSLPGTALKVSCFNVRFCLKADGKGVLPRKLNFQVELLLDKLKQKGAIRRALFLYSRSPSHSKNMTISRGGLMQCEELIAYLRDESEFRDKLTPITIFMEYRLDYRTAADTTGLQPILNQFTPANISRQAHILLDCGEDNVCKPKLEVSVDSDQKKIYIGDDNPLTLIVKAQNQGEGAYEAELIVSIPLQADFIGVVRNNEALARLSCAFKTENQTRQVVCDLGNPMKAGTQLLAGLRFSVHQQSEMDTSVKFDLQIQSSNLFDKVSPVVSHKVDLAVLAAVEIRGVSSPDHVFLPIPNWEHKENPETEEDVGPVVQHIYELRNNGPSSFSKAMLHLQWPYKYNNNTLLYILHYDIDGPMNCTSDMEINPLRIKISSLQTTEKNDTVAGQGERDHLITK
# Target sequence in this assay (P06756 891-1048 limits assumed): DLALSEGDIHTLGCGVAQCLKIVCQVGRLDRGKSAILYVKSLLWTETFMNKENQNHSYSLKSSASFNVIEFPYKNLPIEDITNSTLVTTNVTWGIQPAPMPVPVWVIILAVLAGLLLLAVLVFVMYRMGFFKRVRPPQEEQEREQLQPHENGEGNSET
# Integrin alpha-5/beta-1 [2] = target: T2, Integrin alpha-5/beta-1 (Homo sapiens, UniProt P05556+P08648); experiment: Inhibition of alpha5beta1 integrin-mediated human K562 cell adhesion to fibronectin incubated for 30 mins before plating measured after 1 hr; assay type: protein-complex assay; summary of the method: as §1
# Target sequence in this assay (P05556 21-798 limits assumed): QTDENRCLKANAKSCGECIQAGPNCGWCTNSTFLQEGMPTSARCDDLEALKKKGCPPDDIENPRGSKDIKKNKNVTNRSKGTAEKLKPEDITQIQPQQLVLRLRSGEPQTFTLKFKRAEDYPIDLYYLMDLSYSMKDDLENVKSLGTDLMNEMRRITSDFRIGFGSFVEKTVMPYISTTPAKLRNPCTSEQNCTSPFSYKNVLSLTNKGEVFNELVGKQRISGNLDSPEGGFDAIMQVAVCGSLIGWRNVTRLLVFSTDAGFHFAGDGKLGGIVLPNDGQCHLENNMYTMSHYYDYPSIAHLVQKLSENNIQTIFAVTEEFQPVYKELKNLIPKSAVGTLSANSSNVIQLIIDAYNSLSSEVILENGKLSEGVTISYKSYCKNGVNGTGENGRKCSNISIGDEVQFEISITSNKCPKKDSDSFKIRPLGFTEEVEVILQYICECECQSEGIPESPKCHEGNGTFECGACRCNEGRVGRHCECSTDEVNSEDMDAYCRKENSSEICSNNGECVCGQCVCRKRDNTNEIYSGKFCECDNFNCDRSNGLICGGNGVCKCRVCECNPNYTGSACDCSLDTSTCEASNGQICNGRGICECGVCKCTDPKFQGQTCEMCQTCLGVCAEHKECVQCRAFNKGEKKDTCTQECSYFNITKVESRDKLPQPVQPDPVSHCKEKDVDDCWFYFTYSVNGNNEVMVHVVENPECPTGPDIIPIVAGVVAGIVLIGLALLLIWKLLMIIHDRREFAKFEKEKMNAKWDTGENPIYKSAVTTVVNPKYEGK
# Target sequence in this assay (P08648 42-894 limits assumed): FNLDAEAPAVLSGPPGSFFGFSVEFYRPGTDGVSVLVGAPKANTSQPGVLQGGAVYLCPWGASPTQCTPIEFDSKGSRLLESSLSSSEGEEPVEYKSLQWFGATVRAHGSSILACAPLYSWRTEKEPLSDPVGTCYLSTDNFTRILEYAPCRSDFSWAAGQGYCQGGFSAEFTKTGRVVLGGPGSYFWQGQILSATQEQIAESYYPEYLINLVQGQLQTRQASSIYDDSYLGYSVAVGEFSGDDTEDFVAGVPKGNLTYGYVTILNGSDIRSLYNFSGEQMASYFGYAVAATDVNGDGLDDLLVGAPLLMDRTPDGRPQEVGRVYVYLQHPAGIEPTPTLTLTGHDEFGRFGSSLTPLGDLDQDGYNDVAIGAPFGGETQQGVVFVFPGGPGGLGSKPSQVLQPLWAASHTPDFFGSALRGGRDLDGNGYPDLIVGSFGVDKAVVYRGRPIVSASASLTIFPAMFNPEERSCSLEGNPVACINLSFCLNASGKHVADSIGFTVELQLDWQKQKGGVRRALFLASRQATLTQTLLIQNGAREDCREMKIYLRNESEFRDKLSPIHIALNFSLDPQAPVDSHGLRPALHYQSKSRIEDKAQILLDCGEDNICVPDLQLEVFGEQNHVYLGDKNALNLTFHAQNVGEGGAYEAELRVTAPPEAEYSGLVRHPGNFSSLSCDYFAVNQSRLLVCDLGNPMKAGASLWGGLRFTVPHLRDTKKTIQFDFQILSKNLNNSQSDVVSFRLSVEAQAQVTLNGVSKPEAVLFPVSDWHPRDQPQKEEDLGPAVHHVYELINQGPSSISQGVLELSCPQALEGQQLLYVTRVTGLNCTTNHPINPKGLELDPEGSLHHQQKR
# Target sequence in this assay (P08648 895-1049 limits assumed): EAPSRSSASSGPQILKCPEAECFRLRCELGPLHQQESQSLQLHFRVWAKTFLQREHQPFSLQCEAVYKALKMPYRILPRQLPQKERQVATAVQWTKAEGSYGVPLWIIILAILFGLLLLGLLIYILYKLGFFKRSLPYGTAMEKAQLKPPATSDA
# Integrin alpha-V/beta-3 [3] = target: T1, Integrin alpha-V/beta-3; experiment: Inhibition of alphaVbeta3 integrin-mediated human DAOY cell adhesion to fibronectin incubated for 30 mins before plating measured after 1 hr; assay type: protein-complex assay; summary of the method: as §1
# Integrin alpha-V/beta-3 [4] = target: T1, Integrin alpha-V/beta-3; experiment: Inhibition of alphaVbeta3 integrin in human DAOY cells assessed as inhibition of fibronectin-induced ERK1/2 phosphorylation at 10 uM incubated for 30 mins prior to fibronectin challenge measured after 90 mins by Western blotting analysis; assay type: cell-based
# Summary of the method: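 DAOY medulloblastoma cells serum-starved 16 h in DMEM, detached, then given compound at 10 µM for 30 min. Plated 90 min on fibronectin (10 µg/ml)-coated, BSA-blocked plates; suspension cells as control. Lysed with phosphatase inhibitors, separated on 12% SDS-PAGE and immunoblotted for phospho-ERK1/2 and total ERK1/2.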
# Integrin alpha-5/beta-1 [5] = target: T2, Integrin alpha-5/beta-1; experiment: Inhibition of alpha5beta1 integrin in human K562 cells assessed as inhibition of fibronectin-induced ERK1/2 phosphorylation at 10 uM incubated for 60 mins prior to fibronectin challenge measured after 60 mins by Western blotting analysis; assay type: cell-based
# Summary of the method: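 K562 cells, PMA-differentiated (25 ng/mL for 40 h), then serum-starved 16 h in RPMI-1640 with 1% FBS. Compound at 10 µM for 60 min in suspension, then plated 60 min on fibronectin (10 µg/ml)-coated, 1% BSA-blocked plates. Suspension cells served as control and PMA 65 nM as positive control. Lysates run on 12% SDS-PAGE and blotted for phospho- and total ERK1/2. pERK normalized to total ERK by densitometry; mean ± SEM, n=6.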
IC50 (Integrin alpha-V/beta-3 [1]) [nM],IC50 (Integrin alpha-5/beta-1 [2]) [nM],inhibition (Integrin alpha-V/beta-3 [3]),inhibition (Integrin alpha-V/beta-3 [4]),inhibition (Integrin alpha-5/beta-1 [5]),Molecule
0.62,930,–,–,–,H-GRGDTP-OH
830,2100,–,–,–,C/C=C(\C(=O)O)C(NCc1ccc(N)cc1)C1CCCCC1 (configuration not stated)
> 100000,19,–,–,–,C/C=C(\C(=O)O)C(C)NCc1ccc(N)cc1 (configuration not stated)
120,9800,Active,Active,–,C/C=C(\C(=O)NCC(=O)O)C(C)NCc1ccc(N)cc1 (configuration not stated)
> 100000,> 100000,–,–,–,C/C=C1\C(=O)N(CC(=O)O)C(=O)N(Cc2ccc(NC(=O)CN)cc2)C1C(C)C (configuration not stated)
2000,220,–,–,–,C/C=C(\C(=O)NCC(=O)O)C(NCc1ccc(N)cc1)C(C)C (configuration not stated)
270,170,Active,Active,Active,C/C=C(\C(=O)NCC(=O)O)C(NCc1ccc(NC(=O)CN)cc1)C(C)C (configuration not stated)
71,57,–,–,–,CCCN(C(=O)CC(=O)O)C1=C(C)CC(c2ccccc2)N([C@@H](C)c2ccc(N)cc2)C1=O (some centres not stated)
8800,1050,–,–,–,CC1=C(C(=O)NCc2ccc(N)cc2)C(C(C)C)N(C(=O)CC(=O)O)O1 (configuration not stated)
1490,9800,–,–,–,C/C=C(\C(=O)O)C(NCc1ccc(N)cc1)C(C)C (configuration not stated)

Molecule,IC50 (Integrin alpha-V/beta-3 [1]) [nM],IC50 (Integrin alpha-5/beta-1 [2]) [nM],inhibition (Integrin alpha-V/beta-3 [3]),inhibition (Integrin alpha-V/beta-3 [4]),inhibition (Integrin alpha-5/beta-1 [5])
H-GRGDNP-OH,230,> 100000,–,–,–
